# Assay outcomes: PubChem BioAssay, several laboratories
# Only some compounds are listed: those with a hit (about 2% of all), similar ones and a draw of the others.
# FID counter = counter-screen for HCV NS3 helicase inhibitors: DNA intercalator displacement | DNA fluorescent intercalator displacement, fluorescence | inhibition, % at 7.9 µM | hit rate 0.17% among 290,000; in the data active = inhibition above about 37%;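 also: higher means more ethidium bromide displaced from hairpin DNA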
# HCV core dimer = blocks dimerization of HCV core protein; TR-FRET GST/Flag-core106 dimerization, 1536-well; inhibition, % at 5 µM; hit rate 0.33% among 300,000;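 active = inhibition above the mean of all tested compounds plus 3 SD, set per screening campaign, cut at about 45% in these data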
#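 System – GST-tagged and Flag-tagged HCV core protein residues 1-106 · Repeats – one well for each compound · Technique – TR-FRET 671 and 617 nm emission · Doses – one concentration, 5 µM, in 0.5% DMSO · Times – 4 h, 22.5 °C incubation · Also added – Eu donor and XL665 acceptor anti-tag antibodies · Measure – percent inhibition of core106 dimerization signal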
# PABP1 MLLE inh = inhibitors of microRNA-mediated deadenylation, human PABP1 MLLE binding | P11940 | GST-MLLE / FITC-PAM2 fluorescence polarization | inhibition, % at 20 µM | hit rate 0.36% among 360,000; in the data active = inhibition above about 35%, passing the limit was not always enough
# Target sequence (P11940 whole entry, looked up): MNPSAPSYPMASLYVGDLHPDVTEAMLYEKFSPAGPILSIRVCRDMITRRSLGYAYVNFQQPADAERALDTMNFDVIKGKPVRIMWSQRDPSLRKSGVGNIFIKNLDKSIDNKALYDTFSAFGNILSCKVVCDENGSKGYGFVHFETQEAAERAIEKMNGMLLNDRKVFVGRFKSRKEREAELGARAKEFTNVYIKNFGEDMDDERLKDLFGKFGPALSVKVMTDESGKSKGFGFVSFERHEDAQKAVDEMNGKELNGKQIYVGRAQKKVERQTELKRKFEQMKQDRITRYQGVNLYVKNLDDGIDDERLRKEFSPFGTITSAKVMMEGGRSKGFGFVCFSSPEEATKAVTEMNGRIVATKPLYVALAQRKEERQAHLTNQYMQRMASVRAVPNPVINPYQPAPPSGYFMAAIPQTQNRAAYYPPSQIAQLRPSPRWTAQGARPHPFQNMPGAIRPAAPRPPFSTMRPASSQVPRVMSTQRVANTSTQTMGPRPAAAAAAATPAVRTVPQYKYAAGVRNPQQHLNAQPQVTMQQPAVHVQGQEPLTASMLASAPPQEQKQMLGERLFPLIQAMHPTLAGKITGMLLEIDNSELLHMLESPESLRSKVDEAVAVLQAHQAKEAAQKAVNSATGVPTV
# PABP FP inh = blocks human PABP binding to poly(A) RNA. fluorescence polarization. inhibition, % at 35 µM. P11940. hit rate 1% among 290,000;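 also: calls also rest on retests at 20 µM and on dose response follow-up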
# eIF4H FP inh = inhibitors of RNA binding by human eIF4H. eIF4H fluorescence polarization binding assay. inhibition, % at 35 µM. Q15056. hit rate 0.94% among 290,000;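 also: calls also rest on retests at 20 µM and on dose response follow-up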
# NS3 helicase inh = blocks Hepatitis C virus NS3 helicase unwinding; NS3 helicase DNA unwinding, Cy5 molecular beacon fluorescence; inhibition, % at 10.9 µM; hit rate 0.56% among 290,000;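 active = inhibition above the mean of all tested compounds plus 3 SD, set per campaign, cut at about 35% in these data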
#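 System: NS3 helicase fragment of HCV / Schedule: 1 h at 25 °C / Control set: DMSO alone as 0% and 110 µM thioflavine S as 100% / Reagent: Cy5/quencher beacon DNA duplex and ATP to start / Technique: Cy5 fluorescence / Replication: singlicate / Evaluation: % inhibition of end-to-start signal ratio versus controls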
# A number is an active result; . = inactive; ? = inconclusive; / = no result given; + = active, no number. Unless noted, no rule for the calls is given here.
SMILES,FID counter,HCV core dimer,PABP1 MLLE inh,PABP FP inh,eIF4H FP inh,NS3 helicase inh
Cc1ccc(Nc2nc3ccccc3s2)c(C)c1,.,.,.,.,.,.
Cc1ccc(C)c(-c2cc(C(=O)NC3CC3)c3ccccc3n2)c1,.,/,.,.,.,.
C/C(Cl)=C\Cn1c(O)c(N=NC(N)=S)c2cc(Br)ccc21,.,.,44,.,.,.
CCOC(=O)c1ccc2[nH]c3c(c2c1)CN(C)CC3,.,.,.,.,.,.
c1ccc2c(c1)[nH]c1c3ccccc3sc21,.,.,.,.,.,.
O=C(N/N=C/c1cc(Br)cc(Cl)c1O)c1ccc2c(c1)OCO2,/,.,.,/,/,/
COc1ccc(CNC(=O)C2CCCN2C(=O)Nc2cccc(Cl)c2)cc1 (stereo unspecified),/,/,.,/,/,/
COc1ccc(-c2ccc(SCC(=O)NCc3ccco3)nn2)cc1OC,.,.,.,.,.,.
N=c1sccn1CC(=O)Nc1ccccc1Cc1ccccc1,.,.,.,.,.,.
O=C(NC1(C(F)(F)F)NC(=O)N(Cc2ccco2)C1=O)c1cccs1 (stereo unspecified),.,.,.,50.4,92.2,.
O=C(CSc1nnc2c(n1)[nH]c1ccccc12)Nc1ccc2c(c1)OCO2,.,.,37,.,.,.
Cc1cc(C)cc(-n2cccc2/C=C2/C(=N)N3C(=NC2=O)SN=C3S(C)(=O)=O)c1,.,.,.,79,29,.
O=C(O)C(Cc1ccccc1)N1C(=O)/C(=C/C=C/c2ccco2)SC1=S (stereo unspecified),.,/,.,97.0,84.6,.
CC(C)N1CCC1(C)C(=O)Nc1nc2ccccc2[nH]1 (stereo unspecified),/,/,.,/,/,/
N#C/C(=C\c1ccc(-c2cccc(Cl)c2)o1)C(=O)Nc1cccc2cccnc12,.,.,.,86,82,.
CCOC(=O)C1=C(CCl)NC(=O)NC1c1ccc2c(c1)OCO2 (stereo unspecified),.,.,.,.,.,.
S=c1[nH]c2ccccc2n2cccc12,.,55,.,.,.,.
CC1CCN(c2ccccc2NC(=S)NC(=O)c2ccc(-c3cccc([N+](=O)[O-])c3)o2)CC1,.,.,42,.,.,.
N#C/C(=C\c1ccc(O)c(O)c1)C(=O)Nc1cccc2ncccc12,.,65,.,68,90,.
CCOC(=O)C1(Cc2cccc(Cl)c2)CCCN(C(=O)C(C)(C)C)C1 (stereo unspecified),.,.,.,.,.,.
Cc1ccc(S(=O)(=O)NC(=O)C2(C)CCN2C(=O)Cc2cccs2)nc1 (stereo unspecified),/,/,.,/,/,/
O=S(=O)(Cc1ccccc1)CS(=O)(=O)Cc1ccccc1,/,/,.,/,/,/
CCc1cccc(C)c1NC(=O)c1cc(=O)[nH]c2ccc(S(=O)(=O)N3CCOCC3)cc12,/,/,.,/,/,/
Cc1ccc(-c2cc(C(=O)NCc3ccco3)c3ccccc3n2)o1,.,66,.,28,86,.
COCCN1C(=O)C(=O)/C(=C(/O)c2ccc(S(=O)(=O)N3CCOCC3)cc2)C1c1cccc(OC)c1 (stereo unspecified),.,.,.,.,.,.
SMILES,FID counter,HCV core dimer,PABP1 MLLE inh,PABP FP inh,eIF4H FP inh,NS3 helicase inh
CC1=NN(c2ccc(Cl)c(C(=O)O)c2)C(=O)C1,.,.,.,.,.,.
CCN1CCC(Nc2ccnc3cc(Cl)ccc23)CC1,49.8,.,.,.,.,.
CC(=O)Nc1cc(-c2nn(C)c(=O)c3ccccc23)ccc1N1CCOCC1,.,.,.,+,?,.
COc1ccc(CCCC(=O)NCc2ccccc2)cc1C,.,.,.,.,.,.
Cc1c(NC(=S)NC(=O)c2cccc3ccccc23)cccc1C(=O)O,.,.,43.9,.,.,.
C/C(=N\Nc1ccc(C(=O)O)cc1)c1ccc(Br)cc1,.,.,.,.,50.9,.
CC1=NN(c2ccc(C(=O)OC(C)C)cc2)C(=O)/C1=C\C=C\c1ccco1,.,.,.,.,.,.
CC1=NN(C(=O)c2ccccc2-n2cccc2)C(O)(C(F)(F)F)C1 (stereo unspecified),.,.,.,13,54,.
Cc1ccc2[nH]c3c(c2c1)CN(C(=O)CN1CCSCC1)CC3,.,/,/,94,53,.
COc1ccc(-n2c(SCC(=O)Nc3ccc(C(=O)O)cc3)nnc2-c2ccccc2)cc1OC,.,.,.,.,.,.
CCCCn1c(N)c(N(CC(C)C)C(=O)C(C)SCc2nc3sc(C)c(C)c3c(=O)[nH]2)c(=O)[nH]c1=O (stereo unspecified),/,.,.,/,/,/
Cc1ccc(-c2cc(C(=O)Nc3ccccc3C)c3ccccc3n2)o1,.,64,.,.,.,.
Cc1ccc(Cl)cc1NC(=S)Nn1cnnc1,.,.,.,.,.,.
Cc1cc2cc(CNC(=S)Nc3ccc(OC(F)(F)F)cc3)ccc2n1C,.,.,46,.,.,.
O=C(NNC(=O)c1cccc(-n2cccc2)c1)c1ccccc1,/,/,.,/,/,/
Cc1ccc(C(=O)N2CCC(Cc3ccccc3)CC2)cc1S(=O)(=O)N1CCOCC1,/,/,.,/,/,/
COc1ccc(-c2cnc3c(NC=O)cc(-c4cccc(NS(C)(=O)=O)c4)cn23)cc1OC,/,/,.,/,/,/
Cc1cc(C)c(Nc2cc(S(=O)(=O)O)c(N)c3c2C(=O)c2ccccc2C3=O)c(C)c1,44.4,.,.,+,.,.
CCOC(=O)CC1Sc2ccccc2NC1=O (stereo unspecified),.,.,.,.,.,.
COc1ccc(N2CCN(C(=O)CCc3nnc4ccc(N5CCCC5)nn34)CC2)cc1,.,.,.,.,.,.
COc1ccc(NC(=O)c2noc3c2CCC3)cc1,.,.,.,52.5,106.6,.
CC[n+]1ccccc1/C=C/c1ccc(N(C)C)cc1,.,/,.,.,.,.
O=[N+]([O-])/C(=C\Nc1ccccc1Cl)S(=O)(=O)c1ccccc1,.,.,.,.,.,.
Cc1c(NC(=O)CC(C)C)c(=O)n(-c2ccccc2)n1C,.,.,.,79.3,.,.
Nc1cccc(C(=O)N/N=C/c2ccsc2)c1,.,.,.,5.5,84,.
CCOC(=O)c1sc(N)c(C#N)c1COC(=O)CNC(=O)c1ccccc1,.,.,.,126.3,.,.
Cc1cc2cc(CNS(=O)(=O)c3ccc4ccccc4c3)ccc2n1C,.,.,43,.,.,.
Cc1cc(NC(=O)CC#N)n(-c2ccccc2)n1,.,.,.,.,78,.
COc1cccc(-c2nc(=S)c3c(n2CCCO)CCCC3)c1,.,.,41,.,.,.
